Consider 24 compounds from ChEMBL document CHEMBL4610072, “Polyacetylenes from Oplopanax horridus and Panax ginseng: Relationship between Structure and PPARγ Activation” (J Nat Prod, 2020).

Assay type in all cases: cell-based
For data set [1], the system named is HEK293. Description: Cytotoxicity against HEK293 cells assessed as cell viability at 10 uM after 24 hrs by resazurin conversion assay. The conditions noted are these: human, hek293, 24 h. In a few lines:
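HEK293 cells seeded 5 × 10^5 per well, grown overnight, then exposed to 10 μM compound in stripped DMEM for 24 h; vehicle 0.4% DMSO. Wells PBS-washed, then 10 μg/mL resazurin in PBS added for 4 h; conversion read by fluorescence (excitation 535 nm). Viability relative to vehicle; at least three experiments, four technical replicates each.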
(In general: The colour change of resazurin is a common sign of viable cells or microbes.)

Data set [2] has as its target T1, Peroxisome proliferator-activated receptor gamma (Homo sapiens) (UniProt P37231).
T1 sequence (whole entry): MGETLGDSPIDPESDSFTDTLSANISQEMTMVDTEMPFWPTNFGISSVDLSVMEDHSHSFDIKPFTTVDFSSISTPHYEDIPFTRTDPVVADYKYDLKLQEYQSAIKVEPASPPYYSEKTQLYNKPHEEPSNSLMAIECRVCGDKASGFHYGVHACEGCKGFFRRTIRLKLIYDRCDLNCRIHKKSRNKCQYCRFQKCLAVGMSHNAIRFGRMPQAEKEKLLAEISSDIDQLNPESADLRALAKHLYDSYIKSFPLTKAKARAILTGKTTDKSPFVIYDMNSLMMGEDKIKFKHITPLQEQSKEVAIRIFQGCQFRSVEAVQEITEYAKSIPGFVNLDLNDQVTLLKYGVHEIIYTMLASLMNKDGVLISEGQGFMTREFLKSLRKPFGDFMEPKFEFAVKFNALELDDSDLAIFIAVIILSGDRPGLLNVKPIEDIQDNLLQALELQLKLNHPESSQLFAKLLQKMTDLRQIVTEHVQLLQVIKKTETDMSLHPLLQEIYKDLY
Description: Activation of human PPARgamma expressed in HEK293 cells assessed as maximum fold activation at 0.1 to 30 uM incubated for 18 hrs by luciferase reporter assay relative to control.

Data set [3] is described as follows: (§1) Cytotoxicity against HEK293 cells assessed as cell viability at 3 uM after 18 hrs by luciferase assay relative to control. The conditions noted are these: human, HEK293 cells; read-out: Activity. An outline of the steps: (§2)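 HEK293 cells calcium-phosphate co-transfected with PPARγ expression plasmid, PPRE-luciferase reporter and pEGFP-N1; 6 h later reseeded at 4 × 10^5/well in DMEM with 5% charcoal-stripped serum and given 3 μM compound for 18 h; vehicle 0.1% DMSO. After lysis, EGFP fluorescence relative to vehicle gave viability; n = 3–4, four technical replicates.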

For data set [4], the system named is HEK293. The data set is described as §1. The conditions noted are these: human, hek293, 18 h, 3 µM. An outline of the steps:
as §2

On to `CC(=O)OCCCCCCCC/C=C\[C@H](O)C#CC#C[C@@H](O)CCO`, for which, in data set [1], the Activity result was “Non-Toxic”.

For `C=C[C@@H](O)C#CC#C[C@@H](O)/C=C\CCCCCCC` [FALCARINDIOL], the Emax in data set [2] stood at 3.26.

With `C=C[C@@H](O)C#CC#CC/C=C\CCCCCCCCO`, the viability at 18 h, 3 µM in data set [3] was over 70%. Further, the Activity entry in data set [1] is “Non-Toxic”.

As to `C=C[C@@H](O)C#CC#CCC1OC1CCCCCCC` (some centres undefined), the viability at 18 h, 3 µM in data set [3] was over 70%. Further, the Activity result in data set [1] is given as “Non-Toxic”.

For `CC[C@H](O)C#CC#C[C@@H](O)/C=C\CCCCCCCCOC(C)=O` [OPLOPANDIOL ACETATE], the Activity entry in data set [1] is “Non-Toxic”.

Regarding `CCCCCCC/C=C\[C@H](O)C#CC#C[C@@H](O)CC` [OPLOPANDIOL], the Activity result in data set [1] was “Non-Toxic”.

Regarding `CC[C@@H](O)C#CC#C/C=C/[C@@H](O)CCCCCCCCOC(C)=O`, the Activity result in data set [1] was “Non-Toxic”.

With `CCCCCCC[C@@H]1O[C@@H]1CC#CC#CC(=O)CC`, the Activity entry in data set [1] is given as “Non-Toxic”.

In the case of `CC[C@@H](O)C#CC#C/C=C/[C@@H](O)CCCCCCCCO`, in data set [1], the Activity entry is given as “Non-Toxic”.

For the compound `CCCCCCC(O)/C=C\[C@H](O)C#CC#C[C@@H](O)CC` (some centres undefined), the Activity result in data set [1] was “Non-Toxic”.

As to `C=C[C@H](O)C#CC#C[C@@H](O)/C=C\CCCCCCCCO`, the Activity entry in data set [1] is reported as “Non-Toxic”.

For `CCCCCCC[C@H](O)/C=C/C#CC#C[C@H](O)CC`, the Activity result in data set [1] is “Non-Toxic”.

As to `C=C[C@H](O)C#CC#C[C@@H](O)/C=C\CCCCCCCCOC(C)=O`, in data set [1], the Activity result is given as “Non-Toxic”.

With `CC[C@H](O)C#CC#C[C@@H](O)/C=C\CCCCCCCCO`, the Activity result in data set [1] is on record as “Non-Toxic”.

Regarding `C=CCCCCC[C@@H]1O[C@@H]1CC#CC#CC(=O)CC`, in data set [1], the Activity result was “Non-Toxic”.

`C=C[C@H](O)C#CC#C[C@@H](O)/C=C\C(O)CCCCCC` (some centres undefined): in data set [1], the Activity entry was “Non-Toxic”.

In the case of `OCCCCCCCC/C=C\[C@H](O)C#CC#C[C@@H](O)CCO`, the Activity entry in data set [1] is listed as “Non-Toxic”.

For the compound `C=C[C@@H](O)C#CC#C/C=C/[C@@H](O)CCCCCCCCO`, the Activity result in data set [1] is “Non-Toxic”.

Consider `C=C[C@@H](O)C#CC#C/C=C/[C@@H](O)CCCCCCCCOC(C)=O`, for which the Activity result in data set [1] is recorded as “Non-Toxic”.

`C=C[C@H](O)C#CC#C[C@@H](O)/C=C\CCCCCCC`: the Activity entry in data set [4] is reported as “Toxic”; in data set [1] it was “Non-Toxic”.

Turning to `C=C[C@@H](O)C#CC#C/C=C/[C@@H](O)CCCCCCC`, the Activity result in data set [1] is “Non-Toxic”.

Take `CCCCCCC/C=C\[C@H](O)C#CC#C[C@@H](O)CCO`: in data set [1], the Activity result is given as “Non-Toxic”.

With `C=C[C@@H](O)C#CC#CC/C=C\CCCCCCCCOC(C)=O`, the viability at 18 h, 3 µM in data set [3] is over 70%. For the same compound, the Activity entry in data set [1] was “Non-Toxic”.

Take `C=C[C@@H](O)C#CC#CC/C=C\CCCCCCC`: in data set [3], the viability at 18 h, 3 µM was over 70%. Also, the Activity result in data set [1] is “Non-Toxic”.
